High-throughput results (PubChem BioAssay)
Xi reactivation: X-chromosome reactivation activator | activation, % at 7.58 µM | 360,000 tested, 0.055% active | XiGFP mouse fibroblasts, % GFP-positive cells imaging, 3 d; cells co-treated with 5-aza-dC sensitizer; scaled so ellipticine positive control = 100%;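 active = mean normalized replicate activation at least 10% and every replicate at or above 10%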;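 note: 0% = median of on-plate neutral control wells and 100% = ellipticine 6 µM median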
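assay system = SV40-immortalized XiGFP fibroblast cells, line 68-5-11 | buffer or medium = DMEM plus 5-aza-dC sensitizer | doses = single-point pinned compound dosing | times = 3-day compound exposure, then 15 min fixation at room temperature | benchmarks = positive control ellipticine, 6 µM final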
NTR1 agonist: agonists of human neurotensin receptor NTR1. 330,000 tested, 0.17% active. P30989. AID 493036. activation, % at 20 µM. NTR1-U2OS beta-arrestin-GFP spot imaging, agonist mode;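 active = activation at or above 40% of the spot to cytoplasm intensity ratio, with at least 20 cells analyzed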;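 note: 0% = DMSO without peptide and 100% = 100 nM NTR1 peptide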
Target sequence (P30989 whole entry, looked up): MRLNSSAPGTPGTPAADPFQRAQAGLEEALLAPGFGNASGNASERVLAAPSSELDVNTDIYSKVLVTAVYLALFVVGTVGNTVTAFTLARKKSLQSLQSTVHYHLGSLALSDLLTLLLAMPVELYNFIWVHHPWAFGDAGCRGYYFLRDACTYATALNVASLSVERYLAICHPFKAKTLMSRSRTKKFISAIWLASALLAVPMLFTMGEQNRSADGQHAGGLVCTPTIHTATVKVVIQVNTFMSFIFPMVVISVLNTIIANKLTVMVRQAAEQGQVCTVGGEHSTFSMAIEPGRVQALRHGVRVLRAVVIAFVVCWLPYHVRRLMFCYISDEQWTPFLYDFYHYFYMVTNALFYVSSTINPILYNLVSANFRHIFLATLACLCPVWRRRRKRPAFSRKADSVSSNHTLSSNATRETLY
V-ATPase pHluor: regulators of yeast V-ATPase proton transport | S. cerevisiae, pHLuorin cytosolic pH fluorescence | response, % at 10 µM | 350,000 tested, 0.37% active | AID 504577; in the data active = response mostly above about 7.3%, no sharp cut-off; inactive = mostly below about 5.4%; note: actives read high
Arr AP2 block: blocks beta-arrestin peptide binding to AP2 adaptin; FITC-arrestin peptide / GST-AP2 beads, flow cytometry; AP2 beta2 appendage carries R879A mutation; inhibition, % at 10 µM; 340,000 tested, 0.31% active; AID 504490;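 active = inhibition above a set limit, near 3 SD of compounds lacking own fluorescence, cut at about 54% in these data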;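 note: plate controls were DMSO wells for no effect and 5 µM unlabelled arrestin peptide for full effect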
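System: GST-AP2 R879A glutathione beads; medium: PBS, Tween 20 0.05%, BSA 0.1%; reagent: fluorescein-tagged arrestin peptide at 50 nM final; schedule: pre-incubation 12 min, peptide binding 1 h, room temperature; detection: flow cytometry, FL1 (488/535 nm); read-out: inhibition as reduced fluorescein signal on beads, percent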
MIN6 prolif: MIN6 beta-cell proliferation induction. MIN6 cells proliferation, ATPlite luminescence, 48 h; cells starved in 0.2% serum; 100% = growth in 10% serum. proliferation, % at 10 µM. 330,000 tested, 0.29% active;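 active = compounds whose signal lies at least 3.5 SD above the mean of all wells on their plate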;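 note: 0% = DMSO-treated cells in low-serum medium and 100% = 10% serum control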
T cell modulator: T cell immune modulation candidate; AID 2052; 2C CD8+ T cell-vesicle binding, flow cytometry; active compounds read low; response (vesicle binding), % at 7 µM; 330,000 tested, 0.068% active;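 active = response, share of CD8 T cells binding vesicles, and their 90th percentile fluorescence all below set limits, cut at about 80% in these data, passing the limit was not always enough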;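 note: values below 100% mean blocked vesicle binding to the CD8+ T cells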
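Material: 2C TCR transgenic mouse naive CD8+ T cells, MACS-purified. Also added: QL9-charged Drosophila Ld/ICAM-1/B7-1 vesicles. Timing: binding 1.5 h at 37 °C. Measured by: high-throughput flow cytometry with anti-B7-1 and anti-CD8 staining. Read-out: percent CD8+ FL2 mean versus row control. Controls: Unloaded micro-vesicles (low), QL9 vesicles with 0.7% DMSO (high).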
NTR1 ag confirm: confirmation of agonists of human NTR1 | shares compounds with NTR1 agonist | NTR1-U2OS beta-arrestin-GFP translocation imaging | activation, % at 20 µM | 480 tested, 38% active | AID 504550;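 active = mean activation at 20 µM of at least 40%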;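 note: 0% = DMSO without peptide and 100% = 100 nM NTR1 peptide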
Active calls of the source: *; . = not tested or not shown. Sampled rows, rich in hits. Any-hit rate of the full collection: about 0.89%.

SMILES	Xi reactivation	NTR1 agonist	V-ATPase pHluor	Arr AP2 block	MIN6 prolif	T cell modulator	NTR1 ag confirm
CCOC(=O)c1c(CSc2ccc(C)cc2)oc2ccc(O)cc12	0	45*	1	29	-6	209	6
COc1cc2c(cc1NC(=O)CSCC(=O)O)oc1ccccc12	.	-6	1	-2	0	159	.
Cc1cc2c(cc1C)CSC(c1ccccc1O)SC2	.	51*	-1	7	-6	766	7
C[C@H](CO)N1C[C@H](C)[C@H](CN(C)Cc2ccncc2)Oc2cc(-c3ccccc3)ccc2S1(=O)=O	0	.	.	.	.	.	.
Clc1cccc(CN2CCc3c([nH]c4ccccc34)C2)c1	0	6	-1	-10	-4	214	.
Cc1cccc(OCC(=O)NCC(=O)N/N=C/c2ccc(O)cc2O)c1	0	40*	-3	-2	-1	391	30
C[C@@H]1CN([C@@H](C)CO)C(=O)Cc2cc(NC(=O)Nc3ccc(F)cc3)ccc2O[C@H]1CN(C)C(=O)Nc1cccc2ccccc12	0	.	.	.	.	.	.
CO[C@H]1CN(C)C(=O)c2cc(NC(=O)Nc3cccc(F)c3)ccc2OC[C@@H](C)N(C(C)=O)C[C@H]1C	0	.	.	.	.	.	.
COCC(=O)Nc1ccc2c(c1)C(=O)N(C)[C@H]1CC[C@@H](CC(=O)NCCc3ccncc3)O[C@@H]1CO2	0	.	.	.	.	.	.
Cc1cccc(NC(=O)c2nc[nH]c2C(=O)N[C@H](C)c2ccccc2)c1	0	48*	3	28	-7	369	13
O=C1c2[nH]nc(-c3ccccc3O)c2C(c2cccc(Cl)c2)N1Cc1ccco1 (centres undefined)	.	46*	2	12	-6	412	10
C[C@]12CCC(O)CC1CCC1C2CC[C@]2(C)C(c3cc(C(F)(F)F)n[nH]3)CCC12 (some centres undefined)	0	74*	0	7	-5	270	30
O=C(CCS(=O)(=O)c1ccccc1)Nc1cccc(-c2nc3ccccc3s2)c1	0	49*	0	-23	-6	346	15
COc1ccc(N2C(=NC(=O)C3CCCCC3)SC3CS(=O)(=O)CC32)cc1OC (centres undefined)	0	0	9	-9	2	358	.
CN1C(=O)c2cc(NS(=O)(=O)c3cccc(F)c3)ccc2OC[C@@H]2O[C@@H](CC(=O)O)CC[C@@H]21	0	.	.	.	.	.	.
CC(C)CN(CC(C)C)S(=O)(=O)c1cc([N+](=O)[O-])ccc1N1CCCCCC1	.	0	-2	-1	0	376	.
COc1cc2ccccc2cc1C(=O)N(CCN(C)C)c1nc2c(OC)ccc(OC)c2s1	0	42*	2	5	-8	161	3
O=C(Nc1ccc([N+](=O)[O-])cc1)Nc1ccc(N2CCOCC2)c2nonc12	0	42*	-1	24	0	213	65*
COc1ccc(S(=O)(=O)Nc2ccc3c(c2)CC(=O)N([C@H](C)CO)C[C@H](C)[C@@H](CN(C)C(=O)Nc2ccc(C(F)(F)F)cc2)O3)cc1	0	.	.	.	.	.	.
COc1ccc(CC(=O)Nc2cccc(-c3nnc(-c4cccc(C)c4)o3)c2)cc1OC	.	41*	1	-7	-7	168	58*
Cc1noc(C)c1NC(=O)Nc1ccc2c(c1)C(=O)N([C@H](C)CO)C[C@@H](C)[C@H](CN(C)Cc1ccc3c(c1)OCO3)O2	0	.	.	.	.	.	.
Cc1c(/C=N/NC(=O)c2ccccc2O)c2ccccn2c1C(=O)c1ccc(F)cc1	0	114*	4	10	0	328	17
Cc1nn(C)c(C)c1N1C(=O)c2cccc3c(N)ccc(c23)C1=O	1	.	-60	-5	.	188	.
Cc1cc2c(ncn2C)c(NS(=O)(=O)c2ccc(F)cc2)c1C	0	1	-1	3	1	215	.
Cc1ccc(NC(=O)c2nc[nH]c2C(=O)N[C@H](C)c2ccccc2)cc1	0	41*	0	4	-7	356	13
